Source: paper PMC4206694 (Journal of Medicinal Chemistry, 2014)

Columns and labels:
[1] = test system: newborn hippocampal neurons; experiment: In vivo hippocampal neuroprotection assay; set-up: species or system mouse; conditions: for number of surviving newborn hippocampal neurons (BrdU+ cells): ICV 10 μM, Figure 1
Summary of the method: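 Adult (12-week) wild-type […] mice, environmentally deprived, four per group. Compound was infused ICV into the left lateral ventricle by implanted osmotic minipump (0.5 μL/h, 7 days) or given IP twice daily. BrdU 50 mg/kg/day IP for 6 days; perfused 24 h after last BrdU. Anti-BrdU staining after formamide/SSC and HCl unmasking. BrdU+ SGZ/dentate cells counted contralaterally, every fifth section, normalized to dentate gyrus volume.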

[2] = cited from earlier work
[3] = test system: newborn hippocampal neurons; conditions: cited from earlier work
[4] = test system: motor neurons in the spinal cord; conditions: cited from earlier work
[5] = Long-term treatment tolerability; assay type: in vivo
[6] = test system: dopaminergic neurons within the SNc; experiment: MPTP model of Parkinson's disease; assay type: in vivo, mouse; conditions: BID, 21 days after MPTP; for rescue of TH+ neurons: 10 mg kg^–1 day^–1, IP
Summary of the method: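 Adult male C57Bl/6 mice, individually housed 1 week, received free-base MPTP 30 mg/kg/day IP for 5 days. Compound or vehicle was started on day 6, 24 h after the last MPTP dose, and given twice daily for 21 days. After perfusion and fixation in 4% paraformaldehyde, every fourth section through striatum and SNc was stained for tyrosine hydroxylase. TH+ cells were counted blinded; mean ± SEM.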

[7] = test system: cerebral cortical neurons; conditions: cited from earlier work
[8] = test system: dopaminergic neurons within the SNc; conditions: cited from earlier work
CYP2C8 = target: T1, CYP2C8 (Homo sapiens, UniProt P10632); experiment: Cytochrome P450 inhibition, CYP2C8; assay type: in vitro ADME
T1 sequence (P10632 1-490): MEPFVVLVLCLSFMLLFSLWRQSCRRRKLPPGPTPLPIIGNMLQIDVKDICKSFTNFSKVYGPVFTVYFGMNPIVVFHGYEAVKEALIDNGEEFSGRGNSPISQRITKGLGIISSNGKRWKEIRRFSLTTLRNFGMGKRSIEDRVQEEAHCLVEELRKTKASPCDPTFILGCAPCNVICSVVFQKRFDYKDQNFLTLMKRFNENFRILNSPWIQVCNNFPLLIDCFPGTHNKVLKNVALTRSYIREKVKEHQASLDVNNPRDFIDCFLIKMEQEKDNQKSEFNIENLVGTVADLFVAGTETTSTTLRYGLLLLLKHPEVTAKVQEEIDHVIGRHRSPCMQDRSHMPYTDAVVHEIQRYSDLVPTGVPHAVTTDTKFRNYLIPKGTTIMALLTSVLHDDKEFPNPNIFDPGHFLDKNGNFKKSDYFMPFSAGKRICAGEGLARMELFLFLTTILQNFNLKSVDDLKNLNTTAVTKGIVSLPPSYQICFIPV

μ-opioid receptor = μ-opioid receptor (Homo sapiens, UniProt P35372); experiment: Psychoactive Drug Screening Program competition binding, μ-opioid receptor; conditions: read-out: IC50 μ-opioid receptor; ligand displacement, PDSP
Sequence of μ-opioid receptor (P35372 whole entry, species assumed): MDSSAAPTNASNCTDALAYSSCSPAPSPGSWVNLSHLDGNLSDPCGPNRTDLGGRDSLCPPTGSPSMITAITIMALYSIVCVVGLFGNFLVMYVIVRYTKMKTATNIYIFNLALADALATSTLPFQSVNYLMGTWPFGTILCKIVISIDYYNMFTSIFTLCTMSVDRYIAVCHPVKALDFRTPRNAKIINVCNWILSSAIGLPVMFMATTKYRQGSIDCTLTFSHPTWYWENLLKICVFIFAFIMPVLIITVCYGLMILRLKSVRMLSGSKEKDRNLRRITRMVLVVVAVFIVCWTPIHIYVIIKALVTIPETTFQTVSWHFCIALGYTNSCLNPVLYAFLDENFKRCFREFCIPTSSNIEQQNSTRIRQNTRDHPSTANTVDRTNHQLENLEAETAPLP

[9] = Pharmacokinetic analysis, plasma and brain levels; assay type: in vivo, mouse; conditions: single time point (6 h) after IP 1, 3, 10 or 30 mg/kg, Figure S3
Summary of the method: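 Compound in 5% DMSO/10% cremophor EL/85% D5W (pH 7.2) was dosed to adult mice (0.2 mL total). Mice were killed by CO2. Plasma came from ACD-treated blood spun at 9300g. Brains were rinsed in PBS and homogenized in 3 volumes of PBS. Plasma or lysate (100 μL) was precipitated with 200 μL acetonitrile/0.15% formic acid and spun at 13120g for 5 min. Supernatant was analysed by HPLC/MS/MS.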

CYP2B6 = target: T2, CYP2B6 (Homo sapiens, UniProt P20813); experiment: Cytochrome P450 inhibition, CYP2B6; assay type: in vitro ADME
T2 sequence (P20813 1-491): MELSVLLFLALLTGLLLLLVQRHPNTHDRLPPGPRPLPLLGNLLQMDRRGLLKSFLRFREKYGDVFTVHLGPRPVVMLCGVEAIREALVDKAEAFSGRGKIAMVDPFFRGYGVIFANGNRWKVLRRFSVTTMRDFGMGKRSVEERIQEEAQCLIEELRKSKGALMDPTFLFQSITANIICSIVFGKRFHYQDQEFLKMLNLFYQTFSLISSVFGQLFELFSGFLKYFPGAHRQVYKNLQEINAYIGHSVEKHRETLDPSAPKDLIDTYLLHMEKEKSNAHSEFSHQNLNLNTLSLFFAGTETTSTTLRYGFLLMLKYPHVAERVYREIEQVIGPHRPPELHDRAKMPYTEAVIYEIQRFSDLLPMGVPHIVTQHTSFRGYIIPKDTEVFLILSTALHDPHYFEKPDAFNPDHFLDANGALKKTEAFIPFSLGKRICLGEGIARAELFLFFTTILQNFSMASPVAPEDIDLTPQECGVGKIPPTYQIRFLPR

CYP2C9 = CYP2C9 (Homo sapiens, UniProt P11712); experiment: Cytochrome P450 inhibition, CYP2C9; assay type: in vitro ADME
Sequence of CYP2C9 (P11712 whole entry): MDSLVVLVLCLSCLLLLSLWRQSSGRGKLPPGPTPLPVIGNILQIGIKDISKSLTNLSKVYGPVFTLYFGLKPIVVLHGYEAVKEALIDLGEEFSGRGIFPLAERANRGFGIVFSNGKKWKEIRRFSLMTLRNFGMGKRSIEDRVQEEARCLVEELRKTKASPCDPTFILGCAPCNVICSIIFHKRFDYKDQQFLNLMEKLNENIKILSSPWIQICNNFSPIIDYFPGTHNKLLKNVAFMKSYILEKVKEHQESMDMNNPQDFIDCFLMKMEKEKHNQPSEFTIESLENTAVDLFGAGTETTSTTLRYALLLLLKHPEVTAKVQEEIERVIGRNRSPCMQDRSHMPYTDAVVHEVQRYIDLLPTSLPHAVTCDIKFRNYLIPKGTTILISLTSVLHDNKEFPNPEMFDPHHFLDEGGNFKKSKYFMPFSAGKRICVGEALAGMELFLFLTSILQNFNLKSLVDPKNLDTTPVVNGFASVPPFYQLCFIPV

CYP3A4 = CYP3A4 (Homo sapiens, UniProt P08684); experiment: Cytochrome P450 inhibition, CYP3A4; assay type: in vitro ADME
Sequence of CYP3A4 (P08684 whole entry): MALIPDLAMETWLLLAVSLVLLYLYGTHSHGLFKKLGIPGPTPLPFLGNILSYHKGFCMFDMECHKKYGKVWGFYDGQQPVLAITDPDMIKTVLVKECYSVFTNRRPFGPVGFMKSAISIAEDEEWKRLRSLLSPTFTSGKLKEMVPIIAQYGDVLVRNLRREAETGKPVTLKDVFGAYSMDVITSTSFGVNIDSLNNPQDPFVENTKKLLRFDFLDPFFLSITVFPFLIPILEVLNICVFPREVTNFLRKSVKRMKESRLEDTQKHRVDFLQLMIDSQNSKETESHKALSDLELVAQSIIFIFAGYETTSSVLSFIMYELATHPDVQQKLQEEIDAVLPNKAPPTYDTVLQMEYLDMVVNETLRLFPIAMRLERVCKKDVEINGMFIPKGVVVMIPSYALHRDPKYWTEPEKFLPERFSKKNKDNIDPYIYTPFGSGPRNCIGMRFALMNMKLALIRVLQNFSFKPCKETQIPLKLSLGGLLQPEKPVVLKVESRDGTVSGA

CYP3D6 = CYP3D6 (Homo sapiens, UniProt P10635); experiment: Cytochrome P450 inhibition, CYP3D6; assay type: in vitro ADME
Sequence of CYP3D6 (P10635 whole entry): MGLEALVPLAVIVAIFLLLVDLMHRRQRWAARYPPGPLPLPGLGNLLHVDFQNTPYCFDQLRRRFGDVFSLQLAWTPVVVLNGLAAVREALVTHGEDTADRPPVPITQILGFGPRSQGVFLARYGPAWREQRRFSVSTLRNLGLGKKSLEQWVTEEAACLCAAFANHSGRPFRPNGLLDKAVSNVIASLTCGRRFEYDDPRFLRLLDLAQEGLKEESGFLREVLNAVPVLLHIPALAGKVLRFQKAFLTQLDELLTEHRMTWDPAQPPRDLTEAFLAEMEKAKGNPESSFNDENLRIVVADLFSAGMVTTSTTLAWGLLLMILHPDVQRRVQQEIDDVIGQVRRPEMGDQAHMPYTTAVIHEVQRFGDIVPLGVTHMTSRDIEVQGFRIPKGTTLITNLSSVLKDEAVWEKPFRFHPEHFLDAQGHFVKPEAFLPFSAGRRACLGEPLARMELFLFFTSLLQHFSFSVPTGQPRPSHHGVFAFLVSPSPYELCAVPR

[10] = cited from earlier work; remark: listed apart in the source
[11] = cited from earlier work; remark: listed apart in the source

COc1cccc(NCC(O)Cn2c3ccc(Br)cc3c3cc(Br)ccc32)n1 (stereo not drawn) [compound 17, 1-(3,6-Dibromo-9H-carbazol-9-yl)-3-((6-methoxypyridin-2-yl)amino)propan-2-ol]
number of surviving newborn hippocampal neurons (BrdU+ cells) ([1]; 7 days): increase in the number of BrdU+ cells compared with vehicle

NCC(O)Cn1c2ccc(Br)cc2c2cc(Br)ccc21 (stereo not drawn) [compound 16, 1-Amino-3-(3,6-dibromo-9H-carbazol-9-yl)propan-2-ol]
number of surviving newborn hippocampal neurons (BrdU+ cells) ([1]; 7 days): increase in the number of BrdU+ cells compared with vehicle

COc1cccc(NCC(F)Cn2c3ccc(Br)cc3c3cc(Br)ccc32)c1 (stereo not drawn) [compound 2]
antidepressant effect [2]: exert antidepressant effects
activity in the in vivo hippocampal neuroprotection assay ([3]; previous studies): substantially improved the activity
motor neuron cell death in spinal cord of G93A SOD1 transgenic mice [4]: minimize motor neuron cell death in the spinal cord
impact on weight, behavior, or appearance ([5]; up to 40 mg kg^–1 day^–1 for 21 days): no negative impact on the weight, behavior, or appearance
rescue of TH+ neurons [6]: around 75%
dose showing significant neuroprotective effect in MPTP model ([6]; IP): 5 mg kg^–1 day^–1
protection of cerebral cortical neurons, moderate fluid percussion TBI [7]: protect rat cerebral cortical neurons
protection of neurons in the substantia nigra, MPTP mouse model [8]: protect neurons in the substantia nigra

COc1cccc(NCC(F)Cn2c3ccc(Br)cc3c3cc(Br)ccc32)n1 (stereo not drawn) [compound 15, N-(3-(3,6-Dibromo-9H-carbazol-9-yl)-2-fluoropropyl)-6-methoxypyridin-2-amine]
impact on weight, behavior, or appearance ([5]; up to 10 mg kg^–1 day^–1 for 21 days): no negative impact on the weight, behavior, or appearance
rescue of TH+ neurons [6]: over 85%
dose showing significant neuroprotective effect in MPTP model ([6]; IP): 1 mg kg^–1 day^–1
number of surviving newborn hippocampal neurons (BrdU+ cells) ([1]; 7 days): approximately doubled
dose at which active in hippocampal neuroprotection ([1]; IP, 7 days): 1 mg kg^–1 day^–1
dose at which ceiling of efficacy is reached in hippocampal neuroprotection ([1]; IP, 7 days): 10 mg kg^–1 day^–1

COc1cccc(NC[C@H](F)Cn2c3ccc(Br)cc3c3cc(Br)ccc32)n1 [(−)-15, (S)-N-(3-(3,6-Dibromo-9H-carbazol-9-yl)-2-fluoropropyl)-6-methoxypyridin-2-amine]
CYP2C8 sensitivity (CYP2C8): insensitive
IC50 (μ-opioid receptor): 8.2 µM
plasma and brain concentrations compared with racemic 15 [9]: indistinguishable
CYP2B6 sensitivity (CYP2B6): insensitive
neuroprotective activity in MPTP model (enantiomers) ([6]; IP, Figure 3): strongly protective
CYP2C9 sensitivity (CYP2C9): insensitive
CYP3A4 sensitivity (CYP3A4): insensitive
enantiomer-specific neuroprotective activity in mouse model of neurogenesis ([1]; pure enantiomers dosed ICV 7 days, Figure 2): highly active
CYP3D6 sensitivity (CYP3D6): insensitive

[N-]=[N+]=NCC(F)Cn1c2ccc(Br)cc2c2cc(Br)ccc21 (stereo not drawn) [compound 11, 9-(3-Azido-2-fluoropropyl)-3,6-dibromo-9H-carbazole]
number of surviving newborn hippocampal neurons (BrdU+ cells) ([1]; 7 days): inactive

Cl.NCC(F)Cn1c2ccc(Br)cc2c2cc(Br)ccc21 (stereo not drawn) [compound 12, 3-(3,6-Dibromo-9H-carbazol-9-yl)-2-fluoropropan-1-amine]
number of surviving newborn hippocampal neurons (BrdU+ cells) ([1]; 7 days): increase in the number of BrdU+ cells compared with vehicle

OC(CNc1ccccc1)Cn1c2ccc(Br)cc2c2cc(Br)ccc21 (stereo not drawn) [compound 1]
neuroprotective effect in age-related cognitive decline [10]: neuroprotective effects
antidepressant effect [2]: antidepressant activity
number of surviving newborn hippocampal cells ([3]; unbiased in vivo screen, 1 week): approximately doubled
motor neuron cell death in spinal cord of G93A SOD1 transgenic mice [4]: minimize motor neuron cell death in the spinal cord
neuroprotective effect in retinal degeneration [11]: neuroprotective effects
protection of neurons in the substantia nigra, MPTP mouse model [8]: protect neurons in the substantia nigra
